Laboratory results taken from ChEMBL document CHEMBL4138104, “Indole carboxylic acid esters of melampomagnolide B are potent anticancer agents against both hematological and solid tumor cells” (Eur J Med Chem, 2017).
Activity calls are given as the source filed them. No cut-off for these calls is given here.

Columns and labels:
Type in all cases: functional
[1] = Cytotoxicity against human M9-ENL1 cells assessed as reduction in cell viability by trypan blue staining-based assay
Summary of the method: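 M9-ENL1 AML cells (MLL-ENL-transduced human blood cells) plated at 10^6 cells/mL in alpha-MEM with 5% human plasma, 20% FBS, SCF, IL-3, IL-7 and FLT3. Drug diluted from DMSO stock into PBS, final DMSO ≤0.5%. After 24 h exposure, dead cells assessed by trypan blue and by flow cytometry (Annexin V/PI or Annexin V/7-AAD). Viability normalized to vehicle; EC50 from dose-response curves; triplicate.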

[2] = Potency index, ratio of melampomagnolide-B EC50 to compound EC50 for human M9-ENL1 cells
Summary of the method: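 M9-ENL1 AML cells, derived by MLL-ENL transduction of human blood cells, were plated at 10^6 cells/mL in alpha-MEM with 5% human plasma, 20% FBS, SCF, IL-3, IL-7 and FLT3 ligand. Exposure was 24 h. Non-apoptotic (Annexin V/7-AAD double-negative) fraction was normalized to vehicle, in triplicate, to give EC50. PTL and MMB were run as reference controls.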

Rattus norvegicus = species: Rattus norvegicus; assay: Inhibition of colony formation of rat 9LSF cells at 5 to 20 uM after 48 hrs by colony formation assay
Summary of the method: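 9L-SF cells were seeded in 60 mm dishes to reach 50% confluence (6.65×10^4 cells/cm²) after 24 h. They were treated 48 h with drug serially diluted from DMSO stock (max 0.05% DMSO), then rinsed, trypsinized, counted and seeded in triplicate flasks for colonies. Lethally irradiated (25 Gy) feeders kept density at 2,000 cells/cm². Survival was normalized to control plating efficiency, with three experiments.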

SMILES	EC50 [1]	Ratio IC50 [2]	inhibition (Rattus norvegicus)
C=C1C(=O)O[C@@H]2[C@H]3O[C@]3(C)CC/C=C(/COC(=O)c3sc4ccccc4c3Cl)CC[C@@H]12	2.1 µM	2 - 20	–
C=C1C(=O)O[C@H]2[C@H]1CC/C(CO)=C\CC[C@@]1(C)O[C@@H]21	–	–	Active
C=C1C(=O)O[C@@H]2[C@H]3O[C@]3(C)CC/C=C(/COC(=O)Cc3c[nH]c4ccccc34)CC[C@@H]12	4 µM	2 - 20	–
O=C(O)c1cc2ccccc2[nH]1	–	–	Active
C=C1C(=O)O[C@@H]2[C@H]3O[C@]3(C)CC/C=C(/COC(=O)Cc3c(C)n(C(=O)c4ccc(Cl)cc4)c4ccc(OC)cc34)CC[C@@H]12	2.7 µM	2 - 20	–
C=C1C(=O)O[C@@H]2[C@H]3O[C@]3(C)CC/C=C(/COC(=O)c3ccc4cc[nH]c4c3)CC[C@@H]12	2.5 µM	2 - 20	–
C=C1C(=O)O[C@@H]2[C@H]3O[C@]3(C)CC/C=C(/COC(=O)c3ccc4[nH]ccc4c3)CC[C@@H]12	3 µM	2 - 20	–
